Assay results from ChEMBL document CHEMBL1136089, “Synthesis and in vitro activity of new methylenepiperidinyl and methylenepyrrolidinyl oxazolidinone antibacterial agents” (Bioorg Med Chem Lett, 2003).
≈ marks a conversion by molar mass, not a printed value.

Experiments:
[1] = system: Staphylococcus epidermidis; assay: In vitro antibacterial activity against Staphylococcus epidermis ATCC 1228; assay type: functional
Outline: (§1)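 MIC by agar dilution on Mueller–Hinton agar, inoculum 10⁴ CFU/spot. Reported in μg/mL.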

[2] = system: Staphylococcus epidermidis; assay: In vitro antibacterial activity against Staphylococcus epidermis C2235; assay type: functional; outline: as §1
Staphylococcus aureus [3] = assay: In vitro antibacterial against methicillin-susceptible Staphylococcus aureus (MSSA); assay type: functional
Staphylococcus aureus [4] = assay: In vitro antibacterial activity against ciprofloxacin-resistant Staphylococcus aureus (CRSA); assay type: functional
Enterococcus faecium = assay: In vitro antibacterial activity against vancomycin-resistant Enterococcus faecium C6487
Streptococcus pyogenes [5] = assay: In vitro antibacterial activity against Streptococcus pyogenes ATTCC8668
Enterococcus faecalis [6] = assay: In vitro antibacterial activity against Enterococcus faecalis C6291 (E. f. 1); assay type: functional; outline: as §1
Enterococcus faecalis [7] = assay: In vitro antibacterial activity against Enterococcus faecalis C6301 (E. f. 1); assay type: functional; outline: as §1
Staphylococcus aureus [8] = assay: In vitro antibacterial activity against Staphylococcus aureus; assay type: functional
Streptococcus pyogenes [9] = assay: In vitro antibacterial activity against Streptococcus pyogenes C6003
Staphylococcus aureus [10] = assay: In vitro antibacterial activity against methicillin-resistant Staphylococcus aureus (MRSA); assay type: functional

| SMILES | MIC [1] [µg/mL] | MIC [2] [µg/mL] | MIC (Staphylococcus aureus [3]) [µg/mL] | MIC (Staphylococcus aureus [4]) [µg/mL] | MIC (Enterococcus faecium) [µg/mL] | MIC (Streptococcus pyogenes [5]) [µg/mL] | MIC (Enterococcus faecalis [6]) [µg/mL] | MIC (Enterococcus faecalis [7]) [µg/mL] | MIC (Staphylococcus aureus [8]) [µg/mL] | MIC (Streptococcus pyogenes [9]) [µg/mL] | MIC (Staphylococcus aureus [10]) [µg/mL] |
| --- | --- | --- | --- | --- | --- | --- | --- | --- | --- | --- | --- |
| CO/N=C/C=C1CCN(c2ccc(N3C[C@H](CNC(C)=O)OC3=O)cc2F)CC1 | 1 (≈ 2.47 µM) | 2 (≈ 4.95 µM) | 8 (≈ 19.8 µM) | 4 (≈ 9.89 µM) | 4 (≈ 9.89 µM) | 1 (≈ 2.47 µM) | 4 (≈ 9.89 µM) | 4 (≈ 9.89 µM) | 8 (≈ 19.8 µM) | 2 (≈ 4.95 µM) | 4 (≈ 9.89 µM) |
| CC(=O)NC[C@H]1CN(c2ccc(N3CCC(=Cc4cc(-c5csnc5C)no4)CC3)c(F)c2)C(=O)O1 | 2 (≈ 3.91 µM) | 4 (≈ 7.82 µM) | 16 (≈ 31.3 µM) | 8 (≈ 15.6 µM) | 4 (≈ 7.82 µM) | 2 (≈ 3.91 µM) | 8 (≈ 15.6 µM) | 8 (≈ 15.6 µM) | 16 (≈ 31.3 µM) | 8 (≈ 15.6 µM) | 8 (≈ 15.6 µM) |
| CC(=O)NC[C@H]1CN(c2ccc(N3CCC(=CC=O)CC3)c(F)c2)C(=O)O1 | 1 (≈ 2.66 µM) | 2 (≈ 5.33 µM) | 8 (≈ 21.3 µM) | 4 (≈ 10.7 µM) | 8 (≈ 21.3 µM) | 2 (≈ 5.33 µM) | 8 (≈ 21.3 µM) | 4 (≈ 10.7 µM) | 8 (≈ 21.3 µM) | 8 (≈ 21.3 µM) | 4 (≈ 10.7 µM) |
| CCOC(=O)C(Cl)=C1CCN(c2ccc(N3C[C@H](CNC(C)=O)OC3=O)cc2F)CC1 | 2 (≈ 4.41 µM) | 4 (≈ 8.81 µM) | 8 (≈ 17.6 µM) | 16 (≈ 35.3 µM) | 4 (≈ 8.81 µM) | 2 (≈ 4.41 µM) | 4 (≈ 8.81 µM) | 2 (≈ 4.41 µM) | 32 (≈ 70.5 µM) | 8 (≈ 17.6 µM) | 16 (≈ 35.3 µM) |
| CN[C@H](CC(C)C)C(=O)N[C@H]1C(=O)N[C@@H](CC(N)=O)C(=O)N[C@H]2C(=O)N[C@H]3C(=O)N[C@H](C(=O)N[C@H](C(=O)O)c4cc(O)cc(O)c4-c4cc3ccc4O)[C@H](O)c3ccc(c(Cl)c3)Oc3cc2cc(c3O[C@@H]2O[C@H](CO)[C@@H](O)[C@H](O)[C@H]2O[C@H]2C[C@](C)(N)[C@H](O)[C@H](C)O2)Oc2ccc(cc2Cl)[C@H]1O [VANCOMYCIN] | – | – | – | – | > 32 | 0.12 (≈ 0.0828 µM) | 2 (≈ 1.38 µM) | 1 (≈ 0.69 µM) | – | – | – |
| CC(=O)NC[C@H]1CN(c2ccc(N3CCC(=C(C#N)C#N)CC3)c(F)c2)C(=O)O1 | 1 (≈ 2.52 µM) | 2 (≈ 5.03 µM) | 4 (≈ 10.1 µM) | 4 (≈ 10.1 µM) | 4 (≈ 10.1 µM) | 1 (≈ 2.52 µM) | 4 (≈ 10.1 µM) | 2 (≈ 5.03 µM) | 2 (≈ 5.03 µM) | 4 (≈ 10.1 µM) | 2 (≈ 5.03 µM) |
| CCOC(=O)C(C#N)=C1CCN(c2ccc(N3C[C@H](CNC(C)=O)OC3=O)cc2F)CC1 | 1 (≈ 2.25 µM) | 2 (≈ 4.5 µM) | 4 (≈ 9 µM) | 4 (≈ 9 µM) | 2 (≈ 4.5 µM) | 1 (≈ 2.25 µM) | 4 (≈ 9 µM) | 2 (≈ 4.5 µM) | 4 (≈ 9 µM) | 4 (≈ 9 µM) | 4 (≈ 9 µM) |
| C/C(S)=N/C[C@H]1CN(c2ccc(N3CCC(=CC#N)CC3)c(F)c2)C(=O)O1 | 0.5 (≈ 1.29 µM) | 0.5 (≈ 1.29 µM) | 2 (≈ 5.15 µM) | 2 (≈ 5.15 µM) | 0.5 (≈ 1.29 µM) | 0.5 (≈ 1.29 µM) | 1 (≈ 2.57 µM) | 1 (≈ 2.57 µM) | 2 (≈ 5.15 µM) | 0.25 (≈ 0.644 µM) | 2 (≈ 5.15 µM) |
| CC(=O)NC[C@H]1CN(c2ccc(N3CC/C(=C/C#N)C3)c(F)c2)C(=O)O1 | 0.5 (≈ 1.4 µM) | – | – | 0.5 (≈ 1.4 µM) | 1 (≈ 2.79 µM) | – | – | 1 (≈ 2.79 µM) | 0.5 (≈ 1.4 µM) | – | – |
| CC(=O)NC[C@H]1CN(c2ccc(N3CCC(=CC(C)O)CC3)c(F)c2)C(=O)O1 (some centres undefined) | 2 (≈ 5.11 µM) | 4 (≈ 10.2 µM) | 16 (≈ 40.9 µM) | 8 (≈ 20.4 µM) | 4 (≈ 10.2 µM) | 2 (≈ 5.11 µM) | 8 (≈ 20.4 µM) | 4 (≈ 10.2 µM) | 8 (≈ 20.4 µM) | 8 (≈ 20.4 µM) | 4 (≈ 10.2 µM) |
| CC(=O)NC[C@H]1CN(c2ccc(N3CCC(=CC(C)OC(C)=O)CC3)c(F)c2)C(=O)O1 (some centres undefined) | 2 (≈ 4.61 µM) | 8 (≈ 18.5 µM) | 16 (≈ 36.9 µM) | 16 (≈ 36.9 µM) | 4 (≈ 9.23 µM) | 0.25 (≈ 0.577 µM) | 8 (≈ 18.5 µM) | 8 (≈ 18.5 µM) | 16 (≈ 36.9 µM) | 8 (≈ 18.5 µM) | 8 (≈ 18.5 µM) |
| CC(=O)NC[C@H]1CN(c2ccc(N3CCC(=C/C(C)=N/O)CC3)c(F)c2)C(=O)O1 | 1 (≈ 2.47 µM) | 4 (≈ 9.89 µM) | 8 (≈ 19.8 µM) | 8 (≈ 19.8 µM) | 4 (≈ 9.89 µM) | 1 (≈ 2.47 µM) | 4 (≈ 9.89 µM) | 4 (≈ 9.89 µM) | 8 (≈ 19.8 µM) | 4 (≈ 9.89 µM) | 4 (≈ 9.89 µM) |
